These results are taken from ChEMBL document CHEMBL4706504, “Hit-to-lead optimization of a latency-associated nuclear antigen inhibitor against Kaposi's sarcoma-associated herpesvirus infections” (Eur J Med Chem, 2020).

Activity calls are given as the source filed them. The calls are words filed in the database; no cut-off is given here.

A short description of test [1]: Inhibition of Kaposi's sarcoma herpesvirus C-terminal His-tagged oligomerization deficient LANA DBD (1008 to 1146 residues) K1055E/K1138S/K1140D/K1141D/R1039Q/R1040Q/A1121E/K1109A/D1110A mutant expressed in Escherichia coli BL21(DE3) assessed as inhibition of LANA interaction with fluorescently-labelled viral DNA LBS1 probe preincubated with LANA-DBD for 60 mins followed by addition of DNA probe and measured after 90 mins by flourescence polarization assay. The arrangement: species or system Human gammaherpesvirus 8. The method in brief:
(§1)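 FP competition of DNA binding, using the oligomerization-deficient LANA DBD mutant (aa 1008-1146, nine point mutations). Probes were LBS1, LBS2 or LBS3. Values are IC50 from the average of duplicates ± standard deviation.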

A short description of test [2]: Inhibition of Kaposi's sarcoma herpesvirus C-terminal His-tagged oligomerization deficient LANA DBD (1008 to 1146 residues) K1055E/K1138S/K1140D/K1141D/R1039Q/R1040Q/A1121E/K1109A/D1110A mutant expressed in Escherichia coli BL21(DE3) assessed as inhibition of LANA interaction with fluorescently-labelled viral DNA LBS2 probe preincubated with LANA-DBD for 60 mins followed by addition of DNA probe and measured after 90 mins by flourescence polarization assay. The arrangement: species or system Human gammaherpesvirus 8. In a few lines: as §1

Test [3] concerns Human gammaherpesvirus 8. The test can be described thus: Inhibition of Kaposi's sarcoma herpesvirus C-terminal His-tagged oligomerization deficient LANA DBD (1008 to 1146 residues) K1055E/K1138S/K1140D/K1141D/R1039Q/R1040Q/A1121E/K1109A/D1110A mutant expressed in Escherichia coli BL21(DE3) assessed as inhibition of LANA interaction with 5'-Dy682-labeled viral DNA LBS1 probe at 500 uM preincubated with LANA-DBD for 60 mins followed by addition of DNA probe and measured after 30 mins by Electrophoretic mobility shift assay. The settings on record: time 90.0 min. For orientation: Mobility shift assays separate free from complexed probe on a gel.

Test [4] in a line: Inhibition of Kaposi's sarcoma herpesvirus C-terminal His-tagged oligomerization deficient LANA DBD (1008 to 1146 residues) K1055E/K1138S/K1140D/K1141D/R1039Q/R1040Q/A1121E/K1109A/D1110A mutant expressed in Escherichia coli BL21(DE3) assessed as inhibition of LANA interaction with fluorescently-labelled viral DNA LBS3 probe preincubated with LANA-DBD for 60 mins followed by addition of DNA probe and measured after 90 mins by flourescence polarization assay. The arrangement: species or system Human gammaherpesvirus 8. The method in brief:
as §1

Test [5] can be described thus: Inhibition of Kaposi's sarcoma herpesvirus C-terminal His-tagged oligomerization deficient LANA DBD (1008 to 1146 residues) K1055E/K1138S/K1140D/K1141D/R1039Q/R1040Q/A1121E/K1109A/D1110A mutant expressed in Escherichia coli BL21(DE3) assessed as inhibition of LANA interaction with 5'-Dy682-labeled viral DNA LBS1 probe preincubated with LANA-DBD for 60 mins followed by addition of DNA probe and measured after 30 mins by Electrophoretic mobility shift assay. More on the design: species or system Human gammaherpesvirus 8.

Test [6] concerns Human gammaherpesvirus 8. The test is described as follows: Inhibition of Kaposi's sarcoma herpesvirus wild type LANA CTD (934 to 1162 residues) expressed in Escherichia coli BL21 (DE3) assessed as inhibition of LANA interaction with 5'-Dy682-labeled viral DNA LBS1 probe at 250 uM preincubated with LANA CTD for 60 mins followed by addition of DNA probe and measured after 30 mins by Electrophoretic mobility shift assay. The following applies: time 90.0 min.

The test system of test [7] is Human gammaherpesvirus 8. The test is described as follows: Inhibition of Kaposi's sarcoma herpesvirus C-terminal His-tagged oligomerization deficient LANA DBD (1008 to 1146 residues) K1055E/K1138S/K1140D/K1141D/R1039Q/R1040Q/A1121E/K1109A/D1110A mutant expressed in Escherichia coli BL21(DE3) assessed as inhibition of LANA interaction with 5'-Dy682-labeled viral DNA LBS1+2 probe at 62.5 uM preincubated with LANA-DBD for 60 mins followed by addition of DNA probe and measured after 30 mins by Electrophoretic mobility shift assay. The following applies: time 90.0 min. The method in brief:
(§2)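 EMSA with the LANA DBD mutant as a dose-dependent test against higher-order complexes. Combined probes were LBS1+2 and LBS2+1+3. Inhibition was judged from loss of the LANA-DNA complex band.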

In test [8] the test system is Human gammaherpesvirus 8. The test can be described thus: Inhibition of Kaposi's sarcoma herpesvirus C-terminal His-tagged oligomerization deficient LANA DBD (1008 to 1146 residues) K1055E/K1138S/K1140D/K1141D/R1039Q/R1040Q/A1121E/K1109A/D1110A mutant expressed in Escherichia coli BL21(DE3) assessed as inhibition of LANA interaction with 5'-Dy682-labeled viral DNA LBS1+2+3 probe at 125 uM preincubated with LANA-DBD for 60 mins followed by addition of DNA probe and measured after 30 mins by Electrophoretic mobility shift assay. The settings on record: time 90.0 min. In a few lines: as §2

Test [9] in a line: Inhibition of Kaposi's sarcoma herpesvirus wild type LANA CTD (934 to 1162 residues) expressed in Escherichia coli BL21 (DE3) assessed as inhibition of LANA interaction with 5'-Dy682-labeled viral DNA LBS1 probe preincubated with LANA CTD for 60 mins followed by addition of DNA probe and measured after 30 mins by Electrophoretic mobility shift assay. The arrangement: species or system Human gammaherpesvirus 8. The method in brief:
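GST-tagged KSHV LANA CTD (aa934-1162), wild type and unmutated, binding an LBS1 probe in EMSA. Compounds were first screened at a single fixed final concentration, then run in a dose-response EMSA. LANA-DNA complex (upper) band intensities were normalized to 0-100% inhibition. IC50 came from a four-parameter dose-response fit.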

Test [10] deals with Human gammaherpesvirus 8. The test is described as follows: Binding affinity to Kaposi's sarcoma herpesvirus C-terminal His-tagged oligomerization deficient LANA DBD (1008 to 1146 residues) K1055E/K1138S/K1140D/K1141D/R1039Q/R1040Q/A1121E/K1109A/D1110A mutant expressed in Escherichia coli BL21(DE3) at 500 uM by STD-NMR analysis.
Test [11] relates to Human gammaherpesvirus 8. The test can be described thus: Inhibition of Kaposi's sarcoma herpesvirus C-terminal His-tagged oligomerization deficient LANA DBD (1008 to 1146 residues) K1055E/K1138S/K1140D/K1141D/R1039Q/R1040Q/A1121E/K1109A/D1110A mutant expressed in Escherichia coli BL21(DE3) assessed as inhibition of LANA interaction with 5'-Dy682-labeled …. The following applies: dose 250.0 µM, time 90.0 min.

One may read the IC50 as the midpoint of a concentration-inhibition curve. A word on the inhibition: it is the share of the control response that was lost under treatment.

As for `Cc1ccc2cncc(-n3cc(-c4ccc(C(=O)O)cc4)nn3)c2c1`, the IC50 in test [1] turned out to be 9 µM; in test [2], 8 µM; in [4], 8 µM; in [5], 53 µM; in test [9], 60 µM. In addition, the inhibition in the test with Human gammaherpesvirus 8 [3] is 100%. Besides, the inhibition result with Human gammaherpesvirus 8 [6], in the test with Human gammaherpesvirus 8 [7] and in the test on Human gammaherpesvirus 8 [8] was “Active” throughout. For the same compound, the result in the test on Human gammaherpesvirus 8 [10] was Active.
Take `O=C(O)c1ccc(-c2cn(-c3cccnc3)nn2)cc1`: the IC50 in test [1] stood at 20 µM; in [2] it was 17 µM; in [4], 19 µM; in test [5], 426 µM; in test [9], 435 µM. Besides, the inhibition in the test on Human gammaherpesvirus 8 [3] stood at 82%. Besides, in the test on Human gammaherpesvirus 8 [6], the inhibition entry was “inactive”.
On to `Cc1cc(-c2cccc(CO)c2)ncc1-n1cc(-c2ccc(C(=O)O)cc2)nn1`, for which the IC50 in test [1] was determined as 64 µM; in test [2], 25 µM; in test [4] it was 63 µM. In the test with Human gammaherpesvirus 8 [3], the inhibition is 100%. In addition, the inhibition entry in the test on Human gammaherpesvirus 8 [6] and in the test on Human gammaherpesvirus 8 [11] was “inactive” each time.
